Most compounds without a hit are left out; they make up all but 5.9% or so of the library.
T cruzi growth-1: T. cruzi intracellular proliferation inhibitors, primary screen, cell-based, beta-gal Tulahuen parasites, NIH3T3 host, luminescence. T. cruzi beta-gal in NIH3T3, GalScreen luminescence, 90 h. inhibition, % at 8.34 µM. 77,000 tested, 5.9% active. AID 624255, 2012;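 active = mean inhibition above about 93%, with at least 55% of replicates each passing it, limit read from the data, passing the limit was not always enough; inconclusive = only one of those two conditions holds; inactive = neither condition holds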
IDH1 R132H inh: inhibitors of IDH1 R132H reductase, primary screen, biochemical, plate reader, single point; diaphorase/resazurin fluorescence, 60 min; inhibition, % at 10 µM; 70,000 tested, 0.18% active; in the data active = inhibition above about 34%; inconclusive = no clear call, values can overlap the other calls; inactive = below about 11%
Pf Dd2 inh: P. falciparum Dd2 growth inhibitors, primary screen, SYBR Green fluorescence, single dose replicates. 72 h; hits give low values. activity change, % at 10 µM. 94,000 tested, 2.3% active. AID 1159554, 2015; in the data active = activity change below about -80%; inconclusive = no clear call, values can overlap the other calls
KDM4C inh: inhibitors of GASC-1 (KDM4C) histone demethylase, primary screen, biochemical, single concentration HTS; inhibition, % at 12.5 µM; AID 720574, 2013; GST-KDM4C 2-372, H3K9me3 peptide, LANCE TR-FRET; Lysine-specific demethylase 4C (Homo sapiens), Q9H3R0; 96,000 tested, 0.15% active;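 active = mean replicate inhibition above about 25%, with at least 55% of replicates also reaching it, limit read from the data, passing the limit was not always enough; inconclusive = only one of those two conditions met; inactive = neither condition met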
Target sequence (Q9H3R0 2-372 limits assumed): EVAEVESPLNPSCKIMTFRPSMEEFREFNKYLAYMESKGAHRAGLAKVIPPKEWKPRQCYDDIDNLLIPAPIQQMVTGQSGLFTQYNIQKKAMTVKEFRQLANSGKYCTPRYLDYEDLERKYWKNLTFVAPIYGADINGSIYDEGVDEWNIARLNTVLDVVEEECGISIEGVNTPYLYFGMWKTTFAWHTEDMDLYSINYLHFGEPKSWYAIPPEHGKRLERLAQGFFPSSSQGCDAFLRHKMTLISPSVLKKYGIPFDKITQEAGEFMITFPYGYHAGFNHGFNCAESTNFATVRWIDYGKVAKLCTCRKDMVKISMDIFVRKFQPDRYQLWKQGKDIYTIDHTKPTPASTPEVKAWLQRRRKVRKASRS
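System: N-terminal GST-fused human GASC-1 (KDM4C) fragment, residues 2-372; amount: enzyme final amount 10 nM; incubation: reaction 30 min RT, detection step 1 h RT; medium: HEPES buffer, pH 7.5, plus ascorbate; technique: LANCE TR-FRET, Eu antibody, ULight-streptavidin, EDTA, ex 340 nm, em 618/671 nm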
T cruzi growth-2: T. cruzi intracellular proliferation inhibitors, confirmation, cell-based, NIH3T3 host, beta-gal parasite, luminescence, cherry-pick | shares compounds with T cruzi growth-1 | T. cruzi beta-gal in NIH3T3, GalScreen luminescence, 90 h | inhibition, % at 8.35 µM | 5,600 tested, 72% active;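 active = mean replicate inhibition above about 95% and at least 55% of replicates individually reaching it, limit read from the data; inconclusive = only one of the two criteria is met; inactive = neither criterion is met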
T cruzi growth-3: inhibitors of intracellular T. cruzi replication, confirmation, NIH3T3 host cells, beta-gal parasites, cherry-pick, set 2 | shares compounds with T cruzi growth-1 | T. cruzi beta-gal in NIH3T3, GalScreen luminescence, 90 h | inhibition, % at 2.09 µM | 5,600 tested, 21% active | AID 651740, 2012;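 active = mean inhibition above about 95%, with at least 55% of replicates also reaching it, limit read from the data; inconclusive = meets just one of the two conditions; inactive = meets neither condition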
3T3 cytotox: cytotoxicity in mouse NIH/3T3 fibroblasts, confirmation, cytotoxicity control for T. cruzi proliferation inhibitor project, cell-based, cherry-pick, single point. shares compounds with T cruzi growth-1. NIH/3T3 viability, CellTiter-Glo ATP luminescence, 90 h. cytotoxicity (signal decrease), % at 8.35 µM. 5,600 tested, 14% active. AID 651742, 2012;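 active = mean signal decrease across replicates above about 35% based on untreated-well scatter, with enough replicates individually passing, limit read from the data; inconclusive = no rule stated though some were filed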
NIH3T3 tox 2: NIH/3T3 fibroblast cytotoxicity, confirmation, cytotoxicity control, cell-based, cherry-pick, single point, set 2; shares compounds with T cruzi growth-1; NIH/3T3 viability, CellTiter-Glo ATP luminescence, 90 h; inhibition, % at 24.9 µM; 5,600 tested, 56% active; AID 651744, 2012;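 active = mean loss of cell viability signal at or above a set limit, and enough replicates individually reaching it; inconclusive = meets only the mean limit or only the replicate share; inactive = meets neither condition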
Hits are given with their value; - = inactive; ? = inconclusive; . = not tested or not shown.

SMILES | T cruzi growth-1 | IDH1 R132H inh | Pf Dd2 inh | KDM4C inh | T cruzi growth-2 | T cruzi growth-3 | 3T3 cytotox | NIH3T3 tox 2
CC(C)CC#Cc1cnc2c(c1)C(=O)N([C@@H](C)CO)C[C@@H](C)[C@@H](CN(C)Cc1ccc(F)cc1)O2 | ? | - | - | - | 108.4 | - | - | 57.2
COc1ccc(NC(=O)N(C)C[C@@H]2Oc3ccc(NC(=O)CCC(F)(F)F)cc3C(=O)N([C@H](C)CO)C[C@H]2C)cc1 | 101.2 | - | - | - | - | - | - | -
C[C@@H]1CN([C@H](C)CO)S(=O)(=O)c2ccc(C#CCN(C)C)cc2O[C@@H]1CN(C)Cc1ccccc1 | - | - | - | - | . | . | . | .
Cc1ccc(S(=O)(=O)N(C)C[C@H]2OCCCC[C@@H](C)Oc3ccc(NC(=O)c4ccccc4)cc3C(=O)N([C@@H](C)CO)C[C@@H]2C)cc1 | - | . | ? | - | . | . | . | .
C[C@H]1CN([C@@H](C)CO)C(=O)c2c(c3ccccc3n2C)-c2ccccc2CO[C@H]1CN(C)S(=O)(=O)c1cn(C)cn1 | 101 | - | - | - | - | - | - | -
Cc1cccc(S(=O)(=O)N2CC[C@@H]3[C@H](CO)N(C)c4ccc(Br)cc4[C@@H]32)c1 | ? | . | - | - | 111 | - | - | -
COc1cccc(CNC(=O)[C@@H]2[C@@H](CO)[C@@H]3Cn4c(cccc4=O)[C@H]2N3C(=O)C2CCCCC2)c1 | 95.5 | . | . | - | - | - | - | -
C[C@H]1CN([C@@H](C)CO)C(=O)c2cc(/C=C/c3ccccc3)cnc2O[C@@H]1CN(C)C(=O)Nc1ccccc1F | 125.7 | - | - | - | 108.3 | 106.6 | - | -
CN(C)/C=C(\C(=O)Nc1ccc(F)c(F)c1F)S(=O)(=O)c1ccccc1 | . | - | . | . | . | . | . | .
C[C@@H]1CCCCO[C@@H](CN(C)S(=O)(=O)c2cccs2)[C@H](C)CN([C@H](C)CO)C(=O)c2cc(NS(=O)(=O)c3ccc(Cl)cc3)ccc2O1 | - | - | - | - | . | . | . | .
O=C(Nc1ccccc1)N1CCCCN2[C@H](CO)[C@H](c3ccc(-c4ccccc4)cc3)[C@@H]2C1 | 112 | . | - | - | 109 | - | - | -
CC1=CCC(C(C)(C)O[C@@H]2O[C@H](CO[C@@H]3O[C@H](COC(=O)c4cc(O)c(O)c(O)c4)[C@@H](O)[C@H](O)[C@H]3O)[C@@H](O)[C@H](O)[C@H]2O)CC1 (stereo partly drawn) | . | - | . | . | . | . | . | .
N#Cc1c(NC(=O)CCN2C(=O)c3ccccc3C2=O)sc2c1CCCC2 | . | - | . | . | . | . | . | .
NC(=O)CSc1nnc(SCc2cccc3ccccc23)s1 | . | - | . | . | . | . | . | .
COc1ccccc1C#Cc1ccc([C@@H]2[C@@H](CO)N3CCCCN(C(=O)C4CCCC4)C[C@H]23)cc1 | 112 | . | - | . | 103 | - | - | 106
CNC[C@H]1OCCCC[C@H](C)Oc2ccc(NS(C)(=O)=O)cc2C(=O)N([C@@H](C)CO)C[C@@H]1C | 100.8 | - | - | - | - | - | - | -
C[C@@H]1CN([C@@H](C)CO)C(=O)c2cc(NC(=O)C3CCCCC3)ccc2O[C@@H](C)CCCCO[C@@H]1CN(C)C(=O)Nc1ccc(C(F)(F)F)cc1 | - | - | ? | - | . | . | . | .
O=C(O)CN(CC(=O)O)S(=O)(=O)c1ccc(Cl)cc1 | . | - | . | . | . | . | . | .
C[C@H]1CN([C@@H](C)CO)C(=O)c2cc(C#Cc3ccccc3)cnc2O[C@@H]1CN(C)S(=O)(=O)c1ccccc1F | ? | - | - | . | 108 | - | 37 | 36
OC(COc1ccccc1F)Cn1cnc2ccccc21 (stereo not drawn) | . | - | . | . | . | . | . | .
O=C(CN1CCOCC1)N1CCCCN2[C@H](CO)[C@H](c3ccc(C#Cc4ccccc4F)cc3)[C@H]2C1 | 118 | . | - | - | - | - | - | 95
CO[C@H]1CC(O[C@@H]2/C(C)=C/C[C@@H]3C[C@@H](C[C@]4(CC[C@H](C)[C@@H](C5CCCCC5)O4)O3)OC(=O)[C@@H]3C=C(C)/C(=N/O)[C@H]4OC/C(=C\C=C\[C@@H]2C)[C@]43O)O[C@@H](C)C1O (stereo partly drawn) | . | - | . | . | . | . | . | .
Cc1ccc(S(=O)(=O)Nc2ccc3c(c2)C(=O)N([C@H](C)CO)C[C@H](C)[C@H](CN(C)S(=O)(=O)c2ccc(Cl)cc2)OCCCC[C@@H](C)O3)cc1 | ? | . | - | - | 100.6 | - | - | -
Cn1cnc(CCNC(=O)C[C@H]2CC[C@@H]3[C@H](COC[C@@H](O)CN3C(=O)Nc3ccc(C(F)(F)F)cc3)O2)c1 | 113.6 | . | - | - | 100.5 | - | - | -
COc1ccccc1-c1ccc([C@@H]2[C@@H](C#N)N(C(=O)C3CCC3)[C@H]2CO)cc1 | - | . | - | - | . | . | . | .
SMILES | T cruzi growth-1 | IDH1 R132H inh | Pf Dd2 inh | KDM4C inh | T cruzi growth-2 | T cruzi growth-3 | 3T3 cytotox | NIH3T3 tox 2
C[C@H](CO)N1C[C@H](C)[C@H](CN(C)C(=O)NC2CCCCC2)Oc2ncc(C#Cc3ccccc3)cc2C1=O | 97.6 | - | - | . | 105.5 | - | 41.1 | 57.7
C[C@H](CO)N1C[C@H](C)[C@@H](CN(C)Cc2ccc3c(c2)OCO3)Oc2c(NC(=O)Nc3ccc(C(F)(F)F)cc3)cccc2C1=O | 103.7 | . | - | - | 96.8 | 105.0 | - | 96.9
CN1C(=O)c2cc(NC(=O)c3cccc(C(F)(F)F)c3)ccc2OC[C@@H]2O[C@H](CC(=O)NCCN3CCCC3)CC[C@@H]21 | 98.0 | . | - | - | 99.3 | - | - | -
COc1cccc(NC(=O)CSc2nc3ccccc3c(=O)n2-c2ccc(Br)cc2)c1 | . | - | . | . | . | . | . | .
C[C@@H]1CN([C@H](C)CO)C(=O)c2cc(NC(=O)Nc3ccc(F)cc3)ccc2O[C@@H]1CN(C)Cc1ccc(-c2ccccc2)cc1 | ? | - | - | - | 95 | - | 111 | 106
C[C@@H]1CN([C@@H](C)CO)S(=O)(=O)c2ccc(C#CC3CC3)cc2O[C@@H]1CN(C)C(=O)C1CCCCC1 | 100 | . | - | - | 105 | - | - | -
C[C@@H]1CCCCO[C@@H](CN(C)S(=O)(=O)c2ccc(Cl)cc2)[C@H](C)CN([C@H](C)CO)C(=O)c2cc(NS(=O)(=O)c3cccs3)ccc2O1 | ? | . | . | - | 105.3 | - | - | -
C[C@@H]1CCCCO[C@H](CN(C)Cc2ccc(C(F)(F)F)cc2)[C@@H](C)CN([C@H](C)CO)C(=O)c2cc(NS(=O)(=O)c3cccs3)ccc2O1 | - | . | - | - | . | . | . | .
